Results reported in ChEMBL document CHEMBL4619776, “Probing the Plasticity in the Active Site of Protein N-terminal Methyltransferase 1 Using Bisubstrate Analogues” (J Med Chem, 2020).
Calls of active or inactive are those of the source. No cut-off for these calls is given here. Numbered stars: 1 amine (or outer) side, 2 acyl side, 3 side chain; on linkers, the order of the positions; unused ones are H or OH. Square brackets hold non-standard residues; d marks the D form. Peptide text beside a SMILES is read from it. X1 = Nc1ncnc2c1ncn2[C@@H]1O[C@H](CSCCCN(CC(=O)[*:2])[*:1])[C@@H](O)[C@H]1O; Nlys = NCCCCNCC(=O)O

How the values were obtained:
[1] = target: T1, N-terminal Xaa-Pro-Lys N-methyltransferase 1 (Homo sapiens, UniProt Q9BV86); experiment: Binding affinity to NTMT1 (unknown origin) assessed as binding constant Kd1 by ITC assay
T1 sequence (Q9BV86 whole entry): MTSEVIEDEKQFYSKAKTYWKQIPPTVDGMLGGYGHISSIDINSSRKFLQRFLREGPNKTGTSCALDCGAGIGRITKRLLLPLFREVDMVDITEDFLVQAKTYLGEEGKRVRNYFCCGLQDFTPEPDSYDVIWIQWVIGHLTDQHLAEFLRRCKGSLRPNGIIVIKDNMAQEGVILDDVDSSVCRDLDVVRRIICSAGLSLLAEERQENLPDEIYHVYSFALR
Outline: (§1)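 Purified NTMT1 or NTMT2 at 30–50 μM in the cell; compound at 0.5–1 mM in the same buffer, titrated in as 26 injections of 10 μl spaced 180 s. Data fitted to a one-site or two-site binding model.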

[2] = target: T1, N-terminal Xaa-Pro-Lys N-methyltransferase 1; experiment: Time dependent inhibition of NTMT1 (unknown origin) pre-incubated for 60 mins before GPKRIA peptide substrate addition by SAHH coupled fluorescence assay based Morrison's quadratic equation analysis
[3] = target: T1, N-terminal Xaa-Pro-Lys N-methyltransferase 1; experiment: Time dependent inhibition of NTMT1 (unknown origin) pre-incubated for 120 mins before GPKRIA peptide substrate addition by SAHH coupled fluorescence assay based Morrison's quadratic equation analysis
[4] = target: T1, N-terminal Xaa-Pro-Lys N-methyltransferase 1; experiment: Time dependent inhibition of NTMT1 (unknown origin) pre-incubated for 30 mins before GPKRIA peptide substrate addition by SAHH coupled fluorescence assay based Morrison's quadratic equation analysis
[5] = target: N-terminal Xaa-Pro-Lys N-methyltransferase 2 (Homo sapiens, UniProt Q5VVY1); experiment: Binding affinity to […] (unknown origin) by ITC assay; outline: as §1
[6] = target: T1, N-terminal Xaa-Pro-Lys N-methyltransferase 1; experiment: Binding affinity to NTMT1 (unknown origin) assessed as binding constant Kd2 by ITC assay; outline: as §1
[7] = target: T1, N-terminal Xaa-Pro-Lys N-methyltransferase 1; experiment: Time dependent inhibition of NTMT1 (unknown origin) pre-incubated for 90 mins before GPKRIA peptide substrate addition by SAHH coupled fluorescence assay based Morrison's quadratic equation analysis
[8] = target: T1, N-terminal Xaa-Pro-Lys N-methyltransferase 1; experiment: Time dependent inhibition of NTMT1 (unknown origin) pre-incubated for 10 mins before GPKRIA peptide substrate addition by SAHH coupled fluorescence assay based Morrison's quadratic equation analysis
[9] = target: T1, N-terminal Xaa-Pro-Lys N-methyltransferase 1; experiment: Inhibition of NTMT1 (unknown origin) pre-incubated for 10 mins before GPKRIA peptide substrate addition by SAHH coupled fluorescence assay
Outline: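 Inhibitor at 0.15 nM–10 μM, preincubated 10 min. Reaction started with 0.5 μM GPKRIA (Km). Fluorescence read at ex 400/em 465 nm; IC50 derived.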

[10] = target: T2, N-terminal Xaa-Pro-Lys N-methyltransferase 1 (Homo sapiens) (UniProt Q9BV86); experiment: Substrate activity at NTMT1 (unknown origin) assessed as compound methylation at 10 uM incubated overnight by MALDI-MS methylation assay
T2 sequence (whole entry): T1 sequence (Q9BV86 whole entry)
Outline: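 Compound (10 µM) incubated overnight at 37 °C with 0.1 µM NTMT1 and 3 µM SAM in 20 mM Tris pH 7.5, 50 mM KCl. Quenched 1:1 with 20 mM NH4H2PO4, 0.4% TFA in 1:1 acetonitrile/water. Methylated compound detected by MALDI-MS with 2,5-dihydroxybenzoic acid matrix.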

[11] = target: T3, Histone-lysine N-methyltransferase EHMT2 (Homo sapiens) (UniProt Q96KQ7); experiment: Inhibition of G9a (unknown origin) at 100 uM
T3 sequence (whole entry): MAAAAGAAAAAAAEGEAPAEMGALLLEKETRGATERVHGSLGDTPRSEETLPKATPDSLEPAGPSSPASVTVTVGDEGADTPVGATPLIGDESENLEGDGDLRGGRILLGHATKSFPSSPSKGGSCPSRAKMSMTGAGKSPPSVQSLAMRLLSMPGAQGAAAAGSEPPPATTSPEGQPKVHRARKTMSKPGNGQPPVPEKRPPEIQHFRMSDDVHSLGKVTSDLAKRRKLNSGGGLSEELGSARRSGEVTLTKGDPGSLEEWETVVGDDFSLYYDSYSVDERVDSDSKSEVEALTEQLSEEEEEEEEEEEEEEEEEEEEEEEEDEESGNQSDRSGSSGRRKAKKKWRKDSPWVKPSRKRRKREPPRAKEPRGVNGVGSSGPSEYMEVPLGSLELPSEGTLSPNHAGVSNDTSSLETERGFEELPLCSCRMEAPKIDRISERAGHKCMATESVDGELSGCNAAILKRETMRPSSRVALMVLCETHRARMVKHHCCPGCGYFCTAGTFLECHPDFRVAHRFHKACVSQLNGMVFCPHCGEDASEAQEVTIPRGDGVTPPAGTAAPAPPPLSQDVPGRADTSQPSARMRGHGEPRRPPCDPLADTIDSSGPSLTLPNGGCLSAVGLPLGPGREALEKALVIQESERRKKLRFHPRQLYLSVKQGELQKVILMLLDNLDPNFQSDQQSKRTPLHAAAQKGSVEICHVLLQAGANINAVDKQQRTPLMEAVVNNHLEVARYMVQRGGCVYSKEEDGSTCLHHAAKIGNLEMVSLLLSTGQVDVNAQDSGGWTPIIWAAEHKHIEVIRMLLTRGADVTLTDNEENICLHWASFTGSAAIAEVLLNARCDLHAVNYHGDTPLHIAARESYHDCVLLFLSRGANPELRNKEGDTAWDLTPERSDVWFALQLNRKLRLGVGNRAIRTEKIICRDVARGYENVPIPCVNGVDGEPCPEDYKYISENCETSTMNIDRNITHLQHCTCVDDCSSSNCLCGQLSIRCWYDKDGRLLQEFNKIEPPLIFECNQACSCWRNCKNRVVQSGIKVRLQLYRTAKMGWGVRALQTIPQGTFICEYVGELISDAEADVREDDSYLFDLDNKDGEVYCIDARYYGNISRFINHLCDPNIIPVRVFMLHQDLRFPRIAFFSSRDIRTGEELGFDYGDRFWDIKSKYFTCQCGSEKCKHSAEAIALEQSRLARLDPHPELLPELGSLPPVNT

[12] = target: Protein arginine N-methyltransferase 1 (Homo sapiens) (UniProt Q99873); experiment: Inhibition of PRMT1 (unknown origin) at 30 uM relative to control
Trypanosoma brucei = experiment: Inhibition of Trypanosoma brucei PRMT7 at 30 uM relative to control
[13] = target: Adenosylhomocysteinase (Homo sapiens) (UniProt P23526); experiment: Inhibition of SAHH (unknown origin) at 30 uM relative to control
[14] = target: T4, Nicotinamide N-methyltransferase (Homo sapiens) (UniProt P40261); experiment: Inhibition of NNMT (unknown origin) at 100 uM
T4 sequence (whole entry): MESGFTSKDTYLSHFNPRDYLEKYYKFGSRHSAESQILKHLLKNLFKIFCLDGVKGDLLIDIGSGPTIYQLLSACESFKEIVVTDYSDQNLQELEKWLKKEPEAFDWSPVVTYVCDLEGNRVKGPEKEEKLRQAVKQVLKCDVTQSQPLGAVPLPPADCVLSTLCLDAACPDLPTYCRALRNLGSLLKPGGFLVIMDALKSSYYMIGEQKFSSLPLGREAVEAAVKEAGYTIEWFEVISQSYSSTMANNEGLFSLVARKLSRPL

[15] = target: T5, Histone-lysine N-methyltransferase SETD7 (Homo sapiens) (UniProt Q8WTS6); experiment: Inhibition of SETD7 (unknown origin) at 100 uM
T5 sequence (whole entry): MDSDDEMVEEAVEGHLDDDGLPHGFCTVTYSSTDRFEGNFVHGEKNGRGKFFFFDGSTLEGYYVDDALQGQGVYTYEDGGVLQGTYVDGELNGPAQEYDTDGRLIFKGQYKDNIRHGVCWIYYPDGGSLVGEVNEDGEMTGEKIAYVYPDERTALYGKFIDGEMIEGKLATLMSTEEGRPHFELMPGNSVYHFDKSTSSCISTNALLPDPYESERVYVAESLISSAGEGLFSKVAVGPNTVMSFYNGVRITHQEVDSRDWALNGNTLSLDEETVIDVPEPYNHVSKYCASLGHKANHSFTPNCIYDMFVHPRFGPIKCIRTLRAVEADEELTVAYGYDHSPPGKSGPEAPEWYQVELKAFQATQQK

[16] = target: Protein arginine N-methyltransferase 3 (Homo sapiens) (UniProt O60678); experiment: Inhibition of PRMT3 (unknown origin) at 30 uM pre-incubated for 10 mins before H4-21 peptide addition in presence of SAM relative to control
[17] = target: T1, N-terminal Xaa-Pro-Lys N-methyltransferase 1; experiment: Inhibition of NTMT1 (unknown origin) pre-incubated for 10 mins before GPKRIA peptide substrate addition and measured after 20 mins by MALDI-MS methylation assay

N-terminal Xaa-Pro-Lys N-methyltransferase 2, sequence (Q5VVY1 whole entry): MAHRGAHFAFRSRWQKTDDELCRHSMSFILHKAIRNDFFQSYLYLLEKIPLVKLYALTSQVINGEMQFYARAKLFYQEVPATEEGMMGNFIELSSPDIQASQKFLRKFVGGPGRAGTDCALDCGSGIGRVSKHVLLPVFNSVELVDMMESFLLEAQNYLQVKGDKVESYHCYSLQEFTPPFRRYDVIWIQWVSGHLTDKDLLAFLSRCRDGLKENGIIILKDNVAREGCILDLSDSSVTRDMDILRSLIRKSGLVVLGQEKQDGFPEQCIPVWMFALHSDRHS
Protein arginine N-methyltransferase 1 (Homo sapiens), sequence (Q99873 whole entry, looked up): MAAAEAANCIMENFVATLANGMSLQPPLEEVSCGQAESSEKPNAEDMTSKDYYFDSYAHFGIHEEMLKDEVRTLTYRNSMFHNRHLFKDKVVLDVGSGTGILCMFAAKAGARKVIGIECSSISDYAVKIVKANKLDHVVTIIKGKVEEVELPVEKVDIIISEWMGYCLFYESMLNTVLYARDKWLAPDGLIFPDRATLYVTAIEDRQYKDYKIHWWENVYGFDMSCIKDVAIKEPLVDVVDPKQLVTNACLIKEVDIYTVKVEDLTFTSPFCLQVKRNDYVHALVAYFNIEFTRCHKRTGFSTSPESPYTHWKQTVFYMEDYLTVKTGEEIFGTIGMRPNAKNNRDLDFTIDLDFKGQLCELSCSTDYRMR
Adenosylhomocysteinase (Homo sapiens), sequence (P23526 2-432 limits assumed): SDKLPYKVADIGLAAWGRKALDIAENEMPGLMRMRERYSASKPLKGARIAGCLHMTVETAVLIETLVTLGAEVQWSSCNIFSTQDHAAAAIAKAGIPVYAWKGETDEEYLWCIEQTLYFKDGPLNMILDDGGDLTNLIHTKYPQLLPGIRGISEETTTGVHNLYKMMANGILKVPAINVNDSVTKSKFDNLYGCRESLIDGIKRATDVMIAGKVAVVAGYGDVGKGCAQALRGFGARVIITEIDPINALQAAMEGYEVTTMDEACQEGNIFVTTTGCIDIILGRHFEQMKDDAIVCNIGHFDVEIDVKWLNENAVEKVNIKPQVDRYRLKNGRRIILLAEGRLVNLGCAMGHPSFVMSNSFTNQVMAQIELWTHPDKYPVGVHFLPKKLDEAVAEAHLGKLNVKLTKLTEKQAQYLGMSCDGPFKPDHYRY
Protein arginine N-methyltransferase 3 (Homo sapiens), sequence (O60678 2-531 limits assumed): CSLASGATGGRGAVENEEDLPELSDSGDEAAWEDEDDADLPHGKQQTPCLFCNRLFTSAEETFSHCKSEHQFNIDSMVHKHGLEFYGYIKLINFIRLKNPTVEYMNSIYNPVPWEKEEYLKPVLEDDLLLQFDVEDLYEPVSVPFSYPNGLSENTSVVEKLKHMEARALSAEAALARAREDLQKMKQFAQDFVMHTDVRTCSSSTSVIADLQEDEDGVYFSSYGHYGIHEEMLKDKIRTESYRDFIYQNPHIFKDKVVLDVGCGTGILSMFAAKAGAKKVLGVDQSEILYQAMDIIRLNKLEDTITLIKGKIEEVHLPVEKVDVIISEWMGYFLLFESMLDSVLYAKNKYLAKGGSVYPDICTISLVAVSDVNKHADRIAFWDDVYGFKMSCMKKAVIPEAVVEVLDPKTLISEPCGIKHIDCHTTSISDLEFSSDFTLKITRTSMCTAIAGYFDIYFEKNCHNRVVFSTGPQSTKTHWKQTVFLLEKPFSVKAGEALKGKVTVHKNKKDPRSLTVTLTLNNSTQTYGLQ

CC[C@H](C)[C@H](NC(=O)[C@H](CCCNC(=N)N)NC(=O)[C@H](CCCCN)NC(=O)[C@@H]1CCCN1C(=O)CNCCN(CC[C@H](N)C(=O)O)C[C@H]1O[C@@H](n2cnc3c(N)ncnc32)[C@H](O)[C@@H]1O)C(=O)N[C@@H](C)C(N)=O
Kd [1]: 980 nM | Ki [2]: 8.2 nM | Ki [3]: 5.4 nM | Ki [4]: 6.8 nM | Kd [5]: Not Active | Kd [6]: 46.7 nM | Ki [7]: 4.9 nM | Ki [8]: 99 nM | IC50 ([9]; read-out: IC50): 260 nM

N=C(N)NCCC[C@H](NC(=O)[C@H](CCCCN)NC(=O)[C@@H]1CCCN1C(=O)CNCCN(CC[C@H](N)C(=O)O)C[C@H]1O[C@@H](n2cnc3c(N)ncnc32)[C@H](O)[C@@H]1O)C(N)=O
IC50 ([9]; read-out: IC50): 320 nM

N=C(N)NCCC[C@H](NC(=O)[C@H](CCCCN)NC(=O)[C@@H]1CCCN1C(=O)CNCCCCN(CC[C@H](N)C(=O)O)C[C@H]1O[C@@H](n2cnc3c(N)ncnc32)[C@H](O)[C@@H]1O)C(N)=O
IC50 ([9]; read-out: IC50): 84 nM

CC[C@H](C)[C@H](NC(=O)[C@H](CCCNC(=N)N)NC(=O)[C@H](CCCCN)NC(=O)[C@@H]1CCCN1C(=O)CNCCCN(CC[C@H](N)C(=O)O)C[C@H]1O[C@@H](n2cnc3c(N)ncnc32)[C@H](O)[C@@H]1O)C(=O)N[C@@H](C)C(N)=O
Kd [1]: 2400 nM | Ki [2]: 0.78 nM | Ki [3]: 1.3 nM | Ki [4]: 2.4 nM | Kd [5]: Not Active | Kd [6]: 41 nM | Ki [7]: 2.5 nM | Ki [8]: 41 nM | IC50 ([9]; read-out: IC50): 130 nM

CC[C@H](C)[C@H](NC(=O)[C@H](CCCNC(=N)N)NC(=O)[C@H](CCCCN)NC(=O)[C@@H]1CCCN1C(=O)CNCCCCNCC[C@H](N)C(=O)O)C(=O)N[C@@H](C)C(N)=O
Activity [10]: Active

N=C(N)NCCC[C@H](NC(=O)[C@H](CCCCN)NC(=O)[C@@H]1CCCN1C(=O)CNCCCN(CC[C@H](N)C(=O)O)C[C@H]1O[C@@H](n2cnc3c(N)ncnc32)[C@H](O)[C@@H]1O)C(N)=O
IC50 ([9]; read-out: IC50): 200 nM

CC[C@H](C)[C@H](NC(=O)[C@H](CCCNC(=N)N)NC(=O)[C@H](CCCCN)NC(=O)[C@@H]1CCCN1C(=O)CNCCCCN(CC[C@H](N)C(=O)O)C[C@H]1O[C@@H](n2cnc3c(N)ncnc32)[C@H](O)[C@@H]1O)C(=O)N[C@@H](C)C(N)=O
inhibition [11]: inactive | Kd [1]: 310 nM | inhibition [12]: < 50% | inhibition (Trypanosoma brucei): < 50% | Ki [2]: 0.73 nM | inhibition [13]: < 50% | Ki [3]: 0.13 nM | Ki [4]: 0.49 nM | inhibition [14]: inactive | Kd [5]: Not Active | Kd [6]: 2.47 nM | Ki [7]: 0.62 nM | Ki [8]: 15 nM | IC50 ([9]; read-out: IC50): 82 nM | inhibition [15]: inactive | inhibition [16]: < 50%

CC[C@H](C)[C@H](NC(=O)[C@H](CCCNC(=N)N)NC(=O)[C@H](CCCCN)NC(=O)[C@@H]1CCCN1C(=O)CNCCCCN)C(=O)N[C@@H](C)C(N)=O (H-[Nlys]PKRIA-NH2)
Activity [10]: Active

Nc1ncnc2c1ncn2[C@@H]1O[C@H](CNCC[C@H](N)C(=O)O)[C@@H](O)[C@H]1O
IC50 [17]: > 10 µM

CC[C@H](C)[C@H](NC(=O)[C@H](CCCNC(=N)N)NC(=O)[C@H](CCCCN)NC(=O)[C@@H]1CCCN1C(=O)CNCCCCCN(CC[C@H](N)C(=O)O)C[C@H]1O[C@@H](n2cnc3c(N)ncnc32)[C@H](O)[C@@H]1O)C(=O)N[C@@H](C)C(N)=O
Kd [1]: 1600 nM | Kd [5]: Not Active | Kd [6]: 480 nM | IC50 [9]: Not Active

CC[C@H](C)[C@H](NC(=O)[C@H](CCCNC(=N)N)NC(=O)[C@H](CCCCN)NC(=O)[C@@H]1CCCN1C(=O)CNCCCSC[C@H]1O[C@@H](n2cnc3c(N)ncnc32)[C@H](O)[C@@H]1O)C(=O)N[C@@H](C)C(N)=O (H-[X1]PKRIA-NH2)
Activity [10]: Active

NCCCCN(CC[C@H](N)C(=O)O)C[C@H]1O[C@@H](n2cnc3c(N)ncnc32)[C@H](O)[C@@H]1O
IC50 ([9]; read-out: IC50): > 10000 nM
